# Measured values reported in ChEMBL document CHEMBL1157556, “Synthesis and biological screening of a combinatorial library of beta-chlorovinyl chalcones as anticancer, anti-inflammatory and antimicrobial agents” (Bioorg Med Chem, 2010).
# How the values were obtained:
# Bacillus subtilis [1] = test: Antibacterial activity against Bacillus subtilis MTCC 1789 at 50 ug/ml after 24 hrs agar diffusion method; type: functional; conditions: MTCC 1789, 24 h, read-out: IZ
# Summary of the method: (§1)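 Agar well diffusion on Mueller Hinton agar seeded with 0.1 mL of a 10⁵ cfu/mL suspension in 0.85% saline. Compounds dissolved in DMSO, final concentrations 25–250 µg/mL, 0.1 mL loaded per 6 mm well. DMSO (1%) control; tetracycline (10 µg/mL) reference. Duplicate plates incubated 24 h at 37 °C. Inhibition zone read in mm. MIC taken as lowest concentration giving complete growth inhibition.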
# Proteus vulgaris [2] = test: Antibacterial activity against Proteus vulgaris MTCC 1771 at 50 ug/ml after 24 hrs agar diffusion method; type: functional; conditions: MTCC 1771, 24 h, read-out: IZ; summary of the method: as §1
# Escherichia coli [3] = test: Antibacterial activity against Escherichia coli MTCC 1650 at 50 ug/ml after 24 hrs agar diffusion method; type: functional; conditions: MTCC 1650, 24 h, read-out: IZ; summary of the method: as §1
# Klebsiella pneumoniae [4] = test: Antibacterial activity against Klebsiella pneumoniae NCIM 2957 at 50 ug/ml after 24 hrs agar diffusion method; type: functional; conditions: NCIM 2957, 24 h, read-out: IZ; summary of the method: as §1
# Staphylococcus aureus [5] = test: Antibacterial activity against Staphylococcus aureus MTCC 96 at 50 ug/ml after 24 hrs agar diffusion method; type: functional; conditions: MTCC 96, 24 h, read-out: IZ; summary of the method: as §1
# Aspergillus flavus = test: Antifungal activity against Aspergillus flavus MTCC 2501 at 100 ug/ml after 48 hrs agar diffusion method; type: functional; conditions: for zone of inhibition at 100 µg/mL: MTCC 2501, 48 h, read-out: IZ
# Summary of the method: (§2)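 Fungal spore suspensions in sterile distilled water adjusted to 10⁶ cfu/mL; 0.1 mL spread on Sabouraud dextrose agar. Wells of 6 mm filled with 0.1 mL compound dilution in DMSO. DMSO (1%) control; nystatin (30 µg/mL) reference. Duplicate plates incubated at 28 °C for 48 h. Activity read as inhibition zone diameter in mm.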
# Penicillium chrysogenum = test: Antifungal activity against Penicillium chrysogenum MTCC 1996 at 100 ug/ml after 48 hrs agar diffusion method; type: functional; conditions: for zone of inhibition at 100 µg/mL: MTCC 1996, 48 h, read-out: IZ; summary of the method: as §2
# Aspergillus niger = test: Antifungal activity against Aspergillus niger MTCC 1781 at 100 ug/ml after 48 hrs agar diffusion method; type: functional; conditions: for zone of inhibition at 100 µg/mL: MTCC 1781, 48 h, read-out: IZ; summary of the method: as §2
# Trichoderma viride = test: Antifungal activity against Trichoderma viride MTCC 167 at 100 ug/ml after 48 hrs agar diffusion method; type: functional; conditions: for zone of inhibition at 100 µg/mL: MTCC 167, 48 h, read-out: IZ; summary of the method: as §2
# Escherichia coli [6] = test: Antibacterial activity against Escherichia coli MTCC 1650 after 24 hrs; type: functional; conditions: MTCC 1650, 24 h; summary of the method: as §1
# Klebsiella pneumoniae [7] = test: Antibacterial activity against Klebsiella pneumoniae NCIM 2957 after 24 hrs; type: functional; conditions: NCIM 2957, 24 h; summary of the method: as §1
# THP-1 [8] = test: Antiinflammatory activity in human THP1 cells assessed as inhibition of LPS-induced IL6 release at 10 uM after 24 hrs by ELISA; type: functional; conditions: THP-1, 24 h
# Summary of the method: (§3)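 THP-1 cells grown in RPMI 1640 with 10% FBS, penicillin and streptomycin, then PMA-differentiated. Compounds in 0.5% DMSO preincubated 30 min at 37 °C before LPS (E. coli 0127:B8) stimulation. TNF-α and IL-6 release measured by kit per the manufacturer (BD Biosciences). Percent inhibition calculated relative to control. Dexamethasone 1 µM as reference.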
# THP-1 [9] = test: Antiinflammatory activity in human THP1 cells assessed as inhibition of LPS-induced TNFalpha release at 10 uM after 24 hrs by ELISA; type: functional; conditions: THP-1, 24 h; summary of the method: as §3
# THP-1 [10] = test: Cytotoxicity against human THP1 cells assessed as CCK8 release at 10 uM after 24 hrs by ELISA; type: cell-based; conditions: thp-1, 24 h
# Summary of the method: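 Same THP-1 cytokine-assay cells, with compounds in 0.5% DMSO and LPS stimulation, were scored in parallel for cytotoxicity by CCK-8.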
# Calu-1 = test: Anticancer activity against human Calu1 cells at 10 uM after 48 hrs by propidium iodide fluorescence assay; type: functional
# Summary of the method: (§4)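 Propidium iodide DNA-fluorescence assay. Seeding 3000–7500 cells/well, 24 h recovery at 37 °C in 5% CO₂. Compounds in 0.1% DMSO added to triplicate wells at 10 µM. Flavopiridol 700 nM and gemcitabine 500 nM as reference inhibitors. Plates frozen at −80 °C for 24 h, thawed to room temperature, fluorescence read at excitation 530 nm and emission 620 nm. Percent cytotoxicity calculated.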
# Staphylococcus aureus [11] = test: Antibacterial activity against Staphylococcus aureus MTCC 96 after 24 hrs; type: functional; conditions: MTCC 96, 24 h; summary of the method: as §1
# Proteus vulgaris [12] = test: Antibacterial activity against Proteus vulgaris MTCC 1771 after 24 hrs; type: functional; conditions: MTCC 1771, 24 h; summary of the method: as §1
# NCI-H460 = test: Anticancer activity against human H460 cells at 10 uM after 48 hrs by propidium iodide fluorescence assay; type: functional; summary of the method: as §4
# ACHN = test: Anticancer activity against human ACHN cells at 10 uM after 48 hrs by propidium iodide fluorescence assay; type: functional; summary of the method: as §4
# Bacillus subtilis [13] = test: Antibacterial activity against Bacillus subtilis MTCC 1789 after 24 hrs; type: functional; conditions: MTCC 1789, 24 h; summary of the method: as §1
# HCT-116 = test: Anticancer activity against human HCT116 cells at 10 uM after 48 hrs by propidium iodide fluorescence assay; type: functional; summary of the method: as §4
# PANC-1 = test: Anticancer activity against human PANC1 cells at 10 uM after 48 hrs by propidium iodide fluorescence assay; type: functional; summary of the method: as §4
# Candida albicans = test: Antifungal activity against Candida albicans MTCC 227 at 100 ug/ml after 48 hrs agar diffusion method; type: functional; conditions: MTCC 227, 48 h, read-out: IZ; summary of the method: as §2
Molecule,zone of inhibition at 50 µg/mL (Bacillus subtilis [1]) [mm],zone of inhibition at 50 µg/mL (Proteus vulgaris [2]) [mm],zone of inhibition at 50 µg/mL (Escherichia coli [3]) [mm],zone of inhibition at 50 µg/mL (Klebsiella pneumoniae [4]) [mm],zone of inhibition at 50 µg/mL (Staphylococcus aureus [5]) [mm],zone of inhibition at 100 µg/mL (Aspergillus flavus) [mm],MIC (Escherichia coli [6]) [µg/mL],MIC (Klebsiella pneumoniae [7]) [µg/mL],inhibition at 10 µM (THP-1 [8]) [%],inhibition at 10 µM (THP-1 [9]) [%],Activity (THP-1 [10]) [%],Activity (Calu-1) [%],MIC (Staphylococcus aureus [11]) [µg/mL],MIC (Proteus vulgaris [12]) [µg/mL],Activity (NCI-H460) [%],Activity (ACHN) [%],MIC (Bacillus subtilis [13]) [µg/mL],Activity (HCT-116) [%],zone of inhibition at 100 µg/mL (Trichoderma viride) [mm],Activity (PANC-1) [%],other results
CN(C)[C@@H]1C(O)=C(C(N)=O)C(=O)[C@@]2(O)C(O)=C3C(=O)c4c(O)cccc4[C@@](C)(O)[C@H]3C[C@@H]12 [TETRACYCLINE],18,16,15,20,18,,,,,,,,,,,,,,,,
NYSTATIN,,,,,,,,,,,,,,,,,,,,,inhibition zone (IZ) (Aspergillus flavus): 16 mm; inhibition zone (IZ) (Penicillium chrysogenum): 14 mm; inhibition zone (IZ) (Aspergillus niger): 13 mm; inhibition zone (IZ) (Trichoderma viride): 12 mm
COc1ccc(C(=O)/C=C/C=C(\Cl)c2ccc(Br)cc2)cc1,,,,11,12,8,50,50,97,66,30,29,50,50,20,39,50,20,8,25,zone of inhibition at 100 µg/mL (Penicillium chrysogenum): 12 mm
COc1ccc(C(=O)/C=C/C=C(\Cl)c2cccc(Cl)c2)cc1,15,15,10,17,13,8,50,50,3,1,35,20,50,50,26,22,50,31,11,18,
COc1ccc(C(=O)/C=C/C=C(\Cl)c2ccc(OC)cc2OC)cc1,12,,10,,,10,50,50,40,0,35,7,50,50,15,33,50,0,12,7,zone of inhibition at 100 µg/mL (Aspergillus niger): 11 mm
COc1ccc(C(=O)/C=C/C=C(\Cl)c2ccc(Cl)cc2)cc1,,,,10,,12,50,50,95,67,28,32,50,50,33,35,50,29,12,30,zone of inhibition at 100 µg/mL (Penicillium chrysogenum): 12 mm; zone of inhibition at 100 µg/mL (Candida albicans): 10 mm; zone of inhibition at 100 µg/mL (Aspergillus niger): 13 mm
COc1ccc(C(=O)/C=C/C=C(\Cl)c2ccc(OC)cc2OC)c(OC)c1,,13,,,,,50,50,27,0,0,24,50,50,18,26,50,29,,23,zone of inhibition at 100 µg/mL (Aspergillus niger): 13 mm
COc1ccc(C(=O)/C=C/C=C(\Cl)c2ccc(F)cc2)c(OC)c1,10,16,11,,,10,50,50,44,0,0,36,50,50,26,30,50,14,,23,
COc1ccc(C(=O)/C=C/C=C(\Cl)c2ccc(Cl)cc2)c(OC)c1,14,18,10,15,13,12,50,50,43,0,0,32,50,50,21,37,50,26,12,32,zone of inhibition at 100 µg/mL (Penicillium chrysogenum): 14 mm; zone of inhibition at 100 µg/mL (Aspergillus niger): 14 mm
